Laboratory results as given in ChEMBL document CHEMBL1122631, “2,3,4,4a,5,9b-Hexahydro-1H-indeno[1,2-b]pyridines: potential antidepressants” (J Med Chem, 1984).
“And” between values parts separate entries of the source, which are not always exact repeats. Equal values may be shown once.

Legend:
Mus musculus [1] = test: Antidepressant activity was measured by the prevention of tetrabenazine (TBZ) induced ptosis in mice after intraperitoneal administration of the compound.; type: functional; settings: ip
Method in brief: (§1)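 Mice given compound ip in 1% methylcellulose (10 mL/kg), 30 min before tetrabenazine 40 mg/kg base ip; solvent+TBZ control per test. Ptosis scored 30 min after TBZ (+1 min) as 100/50/0% (closed/half/open), not normalized.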

[2] = Acute toxicity in mice, after intraperitoneal administration.; type: organism-based; settings: mouse, in vivo, ip
Method in brief: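 Mice, groups of 10, given compound suspended in 1% methylcellulose ip at 10 mL/kg, then housed with food and water ad libitum. Observed hourly up to 6 h; deaths recorded at 24 and 48 h.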

[3] = Therapeutic index (TI), ratio of LD50 and ED50 (TBZ) in mice after i.p. administration; settings: mouse, in vivo, ip
Rattus norvegicus [4] = species on record: Rattus norvegicus; test: Compound was tested for inhibition of uptake of [14C]5-HT (5-HT) into rat whole brain, in vitro; Not determined.; type: functional
Method in brief: (§2)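 Rat brain synaptosomes (Whittaker method) incubated with labelled monoamine (1 × 10^-7 mol final) at 37 °C with or without drug. [14C]NE and [14C]5-HT uptake in Krebs-Henseleit bicarbonate pH 7.4 with 11 mmol glucose; [3H]DA uptake in phosphate buffer, corpus striatum synaptosomes. Time: 5 min whole brain, 10 min hypothalamus. Nonspecific binding at 0 °C; membrane filtration, scintillation counting; IC50 from 3–4 concentrations, at least triplicate.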

Rattus norvegicus [5] = species on record: Rattus norvegicus; test: Compound was tested for inhibition of uptake of [14C]norepinephrine (NE) into rat brain hypothalamus, in vitro; Not determined.; type: functional; method in brief: as §2
Rattus norvegicus [6] = species on record: Rattus norvegicus; test: Compound was tested for inhibition of uptake of [14C]5-HT (5-HT) into rat whole brain, in vitro.; type: functional; method in brief: as §2
Rattus norvegicus [7] = species on record: Rattus norvegicus; test: Compound was tested for inhibition of uptake of [3H]dopamine (DA) into rat corpus striatum, in vitro.; type: functional; method in brief: as §2
Rattus norvegicus [8] = species on record: Rattus norvegicus; test: Compound was tested for inhibition of uptake of [14C]norepinephrine (NE) into rat brain hypothalamus, in vitro.; type: functional; method in brief: as §2
Mus musculus [9] = test: Prevention of tetrabenazine induced ptosis in mice following i.p. administration.; type: functional; settings: ip; method in brief: as §1
Rattus norvegicus [10] = test: Ability to inhibit re uptake of [14C]norepinephrine in synaptosomes from rat whole brain, was determined 1 hr after peroral administration of 80 mg of compound.; type: functional
Method in brief: (§3)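 Ex vivo/in vitro: rats dosed orally or ip, killed 1 h later; whole-brain synaptosomes from a pool of n=3 rats; [14C]NE or [14C]5-HT uptake (Krebs-Henseleit bicarbonate, pH 7.4, 11 mmol glucose; 1 × 10^-7 mol labelled amine, 37 °C, 5 min), filtration, scintillation counting; quadruplicate determinations, mean ± SD as % of control-animal uptake.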

Rattus norvegicus [11] = test: Ability to inhibit re uptake of [14C]-5-HT in synaptosomes from rat whole brain, was determined 1 h after intraperitoneal administration of 80 mg of compound.; type: functional; method in brief: as §3
[12] = Partition coefficient (logP); type: physicochemical; settings: octanol/water
Rattus norvegicus [13] = test: Ability to inhibit re uptake of [14C]5-HT in synaptosomes from rat whole brain, was determined 1 h after peroral administration of 80 mg of compound.; type: functional, organism-based; method in brief: as §3
Rattus norvegicus [14] = test: Ability to inhibit re uptake of [14C]norepinephrine in synaptosomes from rat whole brain, was determined 1 h after peroral administration of 80 mg of compound.; type: functional, organism-based; method in brief: as §3
Rattus norvegicus [15] = test: Ability to inhibit re uptake of [14C]norepinephrine in synaptosomes from rat whole brain, was determined 1 hr after intraperitoneal administration of 80 mg of compound.; type: functional; method in brief: as §3

| SMILES | LD50 [2] | selectivity ratio [3] | IC50 (Rattus norvegicus [4]) | IC50 (Rattus norvegicus [5]) | ED50 (Mus musculus [9]) | other results |
| --- | --- | --- | --- | --- | --- | --- |
| CCCCOc1ccc([C@@H]2c3ccccc3[C@@H]3[C@H]2CCCN3C)cc1 | 134 mg/kg | 14 | – | – | – | ED50 (Mus musculus [1]): 10 mg/kg |
| COc1cc2c(cc1OC)[C@H]1NCCC[C@H]1[C@@H]2c1ccc(N)cc1 | – | – | No compound available | No compound available | – | – |
| COc1ccc2c(c1)[C@@H](c1ccc(N(C)C)cc1)[C@@H]1CCCN[C@H]21 | – | – | No compound available | No compound available | – | – |
| c1ccc2c(c1)[C@H](c1ccncc1)[C@@H]1CCCN[C@H]21 | – | – | No compound available | No compound available | – | – |
| Nc1ccc([C@H]2c3ccccc3[C@H]3NCCC[C@@H]23)cc1 | 20 mg/kg | – | – | – | 3 mg/kg | IC50 (Rattus norvegicus [6]): 20000 nM; IC50 (Rattus norvegicus [7]): 330 nM; IC50 (Rattus norvegicus [8]): 180 nM |
| Cc1ccc([C@H]2c3cc(O)ccc3[C@H]3NCCC[C@@H]23)cc1N | 67 mg/kg | – | – | – | – | ED50 (Mus musculus [1]): 10 mg/kg |
| COc1cc2c(cc1OC)[C@H]1NCCC[C@H]1[C@@H]2c1cccnc1 | – | – | No compound available | No compound available | – | – |
| CN1CCC[C@H]2[C@H](c3ccc(N)cc3)c3ccccc3[C@H]21 | 50 mg/kg | 500 | – | – | 0.1 mg/kg | IC50 (Rattus norvegicus [6]): ~100000 nM; IC50 (Rattus norvegicus [7]): 240 nM; IC50 (Rattus norvegicus [8]): 110 nM |
| c1ccc2c(c1)[C@@H](c1ccncc1)[C@@H]1CCCN[C@H]21 | 20 mg/kg | 10 | – | – | – | ED50 (Mus musculus [1]): 2 mg/kg |
| c1ccc([C@@H]2c3ccccc3[C@H]3NCCC[C@@H]23)cc1 | 27 mg/kg | 39 | – | – | 0.7 mg/kg | IC50 (Rattus norvegicus [6]): ~100000 nM; IC50 (Rattus norvegicus [7]): 20 nM; IC50 (Rattus norvegicus [8]): 18 nM |
| CCCCOc1ccc([C@H]2c3ccccc3[C@H]3NCCC[C@@H]23)cc1 | – | – | No compound available | No compound available | – | – |
| CCCCOc1ccc([C@@H]2c3ccccc3[C@H]3NCCC[C@@H]23)cc1 | 46 mg/kg | 46 | – | – | – | ED50 (Mus musculus [1]): 1 mg/kg |
| COc1cc2c(cc1OC)[C@@H]1[C@@H](CCCN1C)[C@@H]2c1ccccc1 | – | – | No compound available | No compound available | – | – |
| CN1CCC[C@H]2[C@@H](c3ccc(N)cc3)c3ccccc3[C@H]21 | 7 mg/kg | 14 | – | – | 0.5 mg/kg | – |
| COc1ccc([C@@H]2c3ccccc3[C@@H]3[C@H]2CCCN3C)cc1 | 95 mg/kg | 19 | – | – | – | ED50 (Mus musculus [1]): 5 mg/kg |
| CN1CCC[C@H]2[C@@H](c3ccc(O)cc3)c3ccccc3[C@H]21 | – | – | No compound available | No compound available | – | – |
| CN1CCC[C@H]2[C@H](c3ccccc3)c3ccccc3[C@H]21 | 74 mg/kg | 185 | – | – | 0.4 mg/kg | IC50 (Rattus norvegicus [6]): ~100000 nM; IC50 (Rattus norvegicus [7]): 100 nM; IC50 (Rattus norvegicus [8]): 12 nM |

| SMILES | LD50 [2] | selectivity ratio [3] | IC50 (Rattus norvegicus [4]) | IC50 (Rattus norvegicus [5]) | ED50 (Mus musculus [9]) | other results |
| --- | --- | --- | --- | --- | --- | --- |
| Cc1ccc([C@@H]2c3ccccc3[C@H]3NCCC[C@@H]23)cc1N | 40 mg/kg | 20 | – | – | 2 mg/kg | – |
| CN1CCC[C@H]2[C@H](c3ccc(O)cc3)c3ccccc3[C@H]21 | 178 mg/kg | 36 | – | – | – | ED50 (Mus musculus [1]): 5 mg/kg |
| CNCCCN1c2ccccc2CCc2ccccc21 [DESIPRAMINE] | – | – | – | – | – | IC50 (Rattus norvegicus [6]): 11 nM; IC50 (Rattus norvegicus [8]): 25 nM |
| Nc1ccc([C@@H]2c3cc(O)ccc3[C@H]3NCCC[C@@H]23)cc1 | 150 mg/kg | 1500 | – | – | 0.1 mg/kg | Uptake (Rattus norvegicus [10]): > 90%; Uptake (Rattus norvegicus [11]): > 90%; logP [12]: 1.91; IC50 (Rattus norvegicus [6]): 1600 nM; Uptake (Rattus norvegicus [13]): > 90%; IC50 (Rattus norvegicus [7]): 46 nM; IC50 (Rattus norvegicus [8]): 15 nM |
| CCCCOc1ccc([C@H]2c3ccccc3[C@@H]3[C@H]2CCCN3C)cc1 | – | – | No compound available | No compound available | – | – |
| COc1ccc2c(c1)[C@@H](c1ccc(C)cc1)[C@@H]1CCCN[C@H]21 | – | – | No compound available | No compound available | – | – |
| COc1ccc2c(c1)[C@@H](c1ccc(C(C)C)cc1)[C@@H]1CCCN[C@H]21 | – | – | No compound available | No compound available | – | – |
| Cc1ccc([C@@H]2c3cc(O)ccc3[C@H]3NCCC[C@@H]23)cc1N | 210 mg/kg | 70 | – | – | – | Uptake (Rattus norvegicus [14]): > 90% and 83.5% and 88.1%; ED50 (Mus musculus [1]): 3 mg/kg; Uptake (Rattus norvegicus [11]): > 90%; logP [12]: 2.33; IC50 (Rattus norvegicus [6]): 430 nM; Uptake (Rattus norvegicus [15]): 80% and > 90% and 87.7%; Uptake (Rattus norvegicus [13]): > 90%; IC50 (Rattus norvegicus [7]): 100 nM; IC50 (Rattus norvegicus [8]): 40 nM |
| CCCN1CCC[C@H]2[C@H](c3ccccc3)c3ccccc3[C@H]21 | 24 mg/kg | 30 | – | – | 0.8 mg/kg | IC50 (Rattus norvegicus [6]): > 100000 nM; IC50 (Rattus norvegicus [7]): 110 nM; IC50 (Rattus norvegicus [8]): 410 nM |
| Cc1ccc([C@@H]2c3ccccc3[C@@H]3[C@H]2CCCN3C)cc1 | 232 mg/kg | 77 | – | – | 3 mg/kg | Uptake (Rattus norvegicus [14]): > 90% (2×) and 76.3%; Uptake (Rattus norvegicus [11]): > 90%; logP [12]: 3.83; IC50 (Rattus norvegicus [6]): > 100000 nM; Uptake (Rattus norvegicus [13]): > 90% (2×) and 88.1%; IC50 (Rattus norvegicus [7]): 90 nM; IC50 (Rattus norvegicus [8]): 65 nM |
| Cc1ccc([C@@H]2c3cc(O)ccc3[C@H]3NCCC[C@@H]23)cc1 | 67 mg/kg | 67 | – | – | – | Uptake (Rattus norvegicus [14]): > 90%; ED50 (Mus musculus [1]): 1 mg/kg; Uptake (Rattus norvegicus [11]): > 90% and 84.9%; logP [12]: 3.13; IC50 (Rattus norvegicus [6]): 280 nM; Uptake (Rattus norvegicus [15]): 68.2% and 62%; Uptake (Rattus norvegicus [13]): 90.4% and 86.9%; IC50 (Rattus norvegicus [7]): 17 nM; IC50 (Rattus norvegicus [8]): 31 nM |
| COc1cc2c(cc1OC)[C@H]1NCCC[C@H]1[C@@H]2c1ccccc1 | – | – | No compound available | No compound available | – | – |
| Oc1ccc([C@@H]2c3ccccc3[C@H]3NCCC[C@@H]23)cc1 | 30 mg/kg | 15 | – | – | – | ED50 (Mus musculus [1]): 2 mg/kg |
| COc1ccc2c(c1)[C@@H](c1ccc(N)cc1)[C@@H]1CCCN[C@H]21 | 60 mg/kg | 60 | – | – | 1 mg/kg | – |
| Nc1cccc([C@@H]2c3ccccc3[C@H]3NCCC[C@@H]23)c1 | 40 mg/kg | 20 | – | – | 2 mg/kg | – |
| COc1ccc([C@H]2c3ccccc3[C@@H]3[C@H]2CCCN3C)cc1 | – | – | No compound available | No compound available | – | – |
| Oc1ccc([C@H]2c3ccccc3[C@H]3NCCC[C@@H]23)cc1 | – | – | No compound available | No compound available | – | – |
